The values below come from PubChem BioAssay.

A short description of experiment [1]: S. cerevisiae growth inhibition in permissive medium (OD615), pilot counter-assay for S. cerevisiae lifespan shortening project, permissive growth control (AID 705;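 active = growth inhibition above 25% in both replicates, a cutoff set 3 SD above the mean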). Conditions: OD615, 24 h, at 10 µM, active compounds read high. The procedure, abridged: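 Material: engineered DeaD yeast; compound dosing: one dose 10 µM, DMSO 0.25% final; measure: yeast growth inhibition indicated by reduced 24 h OD615; detection: OD615 turbidity read; incubation: cells pre-grown 4 h, then 24 h compound exposure, 30 °C humidified; medium: permissive synthetic complete medium with raffinose and galactose carbon sources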

Experiment [2] in a line: S. cerevisiae growth inhibition in restrictive medium, OD615, pilot screen, restrictive growth control, yeast lifespan reduction project (AID 706;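 active = growth inhibition above a set limit, 3 SD over mean compound inhibition, in both replicates, cut at about 43% in these data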;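 note: modified DeaD lifespan yeast strain shifted to restrictive glucose medium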). Conditions: OD615, 48 h, at 10 µM, active compounds read high. In a few lines:
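material = engineered S. cerevisiae DeaD strain | medium = glucose-based CSMM-D restrictive medium | times = 4 h pre-incubation, 48 h exposure at 30 °C | technique = OD615 absorbance reading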

Experiment [3] in a line: doxorubicin toxicity protection in MRP-1 cells – H69AR cells, CellTiter-Glo, duplicate, MRP-1 activator project, pilot screen (AID 807;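 active = viability increase at or above a cutoff of the median across tested compounds plus 3 SD, cut at about 8.5% in these data, passing the limit was not always enough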;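 note: compound pretreatment 18-22 h then 72 h combined with doxorubicin; 0% = doxorubicin alone and 100% = vehicle without doxorubicin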). Conditions: H69AR viability with doxorubicin, CellTiter-Glo luminescence; at 10 µM; active compounds read high. A general note: In ATP-based viability assays light output follows the ATP content of the culture.
Experiment [4] is described as follows: viability of HCT116 without oncogenic beta-catenin – human colon tumor cells, pilot screen (AID 823).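 Note: 0% = wells killed by 20 µM Hyamine and 100% = untreated DMSO cell wells.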 The settings on record: HCT116 beta-catenin knockout viability, CellTiter-Glo, 60 h; at 10 µM; active compounds read low.
Experiment [5] in a line: viability of PTEN-null HCT116 cells – cell-based, HCT116 clonal line, CellTiter-Glo, pilot screen (AID 824;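 active = viability at or below 27.92% in each of two runs, the all-compound median minus 4 SD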;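 note: 0% = 20 µM Hyamine control and 100% = vehicle cell control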). Conditions: HCT116 PTEN-deleted viability, 60 h, at 10 µM, active compounds read low.
Experiment [6] is described as follows: RAM pathway blockade in budding yeast – dse1pr::URA3 reporter, 5-FOA selection, pilot screen (AID 869;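 active = inhibition over a set limit, the all-compound mean plus 3 SD, in both replicate runs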;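 note: 0% = DMSO wells with no growth and 100% = 10 µM 1-NA-PP1 with full growth; RAM network block rescues cells from 5-FOA so hits raise OD615 growth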). The settings on record: S. cerevisiae dse1pr::URA3 5-FOA growth, OD615, 2 d; at 10 µM; active compounds read high; strain carries analog-sensitive mutant Cbk1 kinase.
A short description of experiment [7]: RAM signaling pathway blockade in yeast – S. cerevisiae, Pdr1DBD-CYC8 efflux-inhibited sensitized strain, primary screen (AID 1298;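 active = RAM network inhibition above 8.4% in each of two replicates, 3 SD over the compound average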;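 note: 0% = DMSO untreated cells without growth and 100% = 10 µM 1-NA-PP1 full growth; higher means more yeast growth rescued from 5-FOA killing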). The settings on record: S. cerevisiae cbk1-as DSE1-URA3 strain, 5-FOA growth OD615, 2 d; at 50 µM; active compounds read high.

A number with no mark means an inactive call. Inconclusive results are not listed. The source made the active and inactive calls.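 Rule for the calls, unless noted: active = cell viability at or below a set limit in both duplicate runs, the limit being the all-compound median minus 4 SD (cut at about 23% in these data, passing the limit was not always enough); inconclusive = no clear call, values can overlap the other calls; inactive = the rest.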

For `Cc1cccc(-n2c(O)c(C=Nc3ccc4c(c3)OCO4)c3ccccc3c2=O)n1`, the growth inhibition in experiment [1] is 1.54%; in experiment [2], -8.37%. Also, the viability increase in experiment [3] was -0.5%. The viability in experiment [4] is 89.3%; in experiment [5], 80.2%. Moreover, the inhibition in experiment [6] was 0.93%. The RAM network inhibition in experiment [7] was 2.46%.

With `Cc1sc2nc(SCC(=O)N(CCO)CCO)n(C3CCCCC3)c(=O)c2c1C`, the growth inhibition in experiment [1] was -10.3%; in experiment [2], 0.44%. Also, the viability increase in experiment [3] was -2.54%. The values for the viability in experiment [4] and in experiment [5] were 99% and 104%, respectively. Further, the inhibition in experiment [6] was 2.33%. For the same compound, the RAM network inhibition in experiment [7] is 10.7%.

On to `Cc1cc(Nc2ccc(F)cc2F)n2ncnc2n1`, for which the growth inhibition is -1.61% in experiment [1] and 6.47% in experiment [2]. Moreover, in experiment [3], the viability increase was -1.6%. Further, the viability was 96.5% in experiment [4] and 97.8% in experiment [5]. In addition, the inhibition in experiment [6] is 1.35%. For the same compound, the RAM network inhibition in experiment [7] is 1.04%.

For `Brc1ccc(-c2nnc3sc(CNC4CCCC4)cn23)cc1`, the growth inhibition in experiment [1] was 0.69%; in experiment [2], 24.3%. Further, the viability increase in experiment [3] was 0.19%. For the same compound, the viability was 106% in experiment [4] and 107% in experiment [5]. Besides, in experiment [6], the inhibition is 1.58%. Also, the RAM network inhibition in experiment [7] was 2.6%.

For `N#CC1=C(c2ccccc2)N=P(N2CCOCC2)(N2CCOCC2)N=C1N1CCOCC1`, the growth inhibition in experiment [1] was -6.26%; in experiment [2], -16.2%. In experiment [3], the viability increase is 0.57%. Moreover, the viability in experiment [4] was 103%; in experiment [5] it was 107%. For the same compound, the inhibition in experiment [6] was 1.39%. For the same compound, in experiment [7], the RAM network inhibition was 0.33%.

With `O=C(Cc1cc(=O)[nH]c(=O)[nH]1)N1CCC(Cc2ccccc2)CC1`, the results for the growth inhibition in experiment [1] and in experiment [2] were 0.795% and -5.47%, respectively. Further, the viability increase in experiment [3] was -0.99%. The viability in experiment [4] is 96%; in experiment [5] it was 94.2%. In experiment [6], the inhibition was 1.33%. Besides, the RAM network inhibition in experiment [7] is 3.92%.

Take `O=C(Nc1ccc(Oc2ccccc2)cc1)c1cnc2n(c1=O)CCS2`: the growth inhibition in experiment [1] is -16.5%; in experiment [2], -12.6%. Moreover, the viability increase in experiment [3] is 5.46%. In addition, the viability is 68.8% in experiment [4] and 65.9% in experiment [5]. For the same compound, in experiment [6], the inhibition is 3.62%. The RAM network inhibition in experiment [7] is 8.2%.

`O=C(Cn1ncc2c(=O)oc3ccccc3c21)N1CCc2ccccc2C1`: the growth inhibition in experiment [1] is -12.5%; in experiment [2], -12.7%. Further, in experiment [3], the viability increase was -1.69%. In addition, the figures for the viability in experiment [4] and in experiment [5] were 103% and 94.7%, respectively. Further, in experiment [6], the inhibition is 0.645%. Also, the RAM network inhibition in experiment [7] is -0.07%.

For the compound `Cc1cc(/C=N/n2cnnc2)c(C)n1-c1cc(Cl)ccc1Cl`, the growth inhibition is 3.15% in experiment [1] and 18.3% in experiment [2]. Also, the viability increase in experiment [3] is -3.01%. Moreover, the viability in experiment [4] was 51.9%; in experiment [5] it was 69.7%. For the same compound, the inhibition in experiment [6] is 1.85%. The RAM network inhibition in experiment [7] is 1.38%.

Consider `O=C(CCn1c(=O)oc2ccccc21)NCCCN1CCCC1=O`, for which the growth inhibition is 4.51% in experiment [1] and 0.85% in experiment [2]. Besides, in experiment [3], the viability increase is 1.26%. For the same compound, the viability was 107% in experiment [4] and 98.5% in experiment [5]. Moreover, the inhibition in experiment [6] was 1.01%. Besides, in experiment [7], the RAM network inhibition was 0.46%.

Consider `Cc1cc(Nc2cccc(F)c2)n2nc(C)nc2n1`, for which the growth inhibition in experiment [1] was -13.6%; in experiment [2] it was -7.6%. Besides, the viability increase in experiment [3] was -2.42%. Besides, the viability is 101% in experiment [4] and 94.4% in experiment [5]. In addition, in experiment [6], the inhibition is 1.08%. Further, the RAM network inhibition in experiment [7] is 5.28%.

Turning to `Cc1noc(C(=O)NCc2ccco2)c1Cl`, the growth inhibition in experiment [1] is -10.3%; in experiment [2] it was -34.1%. In addition, the viability increase in experiment [3] is -3.01%. The values for the viability in experiment [4] and in experiment [5] were 102% and 101%, respectively. In experiment [6], the inhibition was 1.78%. Besides, the RAM network inhibition in experiment [7] is 2.4%.

In the case of `CCCCn1ccc(=O)c2c(C(F)(F)F)nccc21`, the growth inhibition is -6.65% in experiment [1] and -11.4% in experiment [2]. For the same compound, in experiment [3], the viability increase was -3.12%. In addition, the viability in experiment [4] is 87.8%; in experiment [5] it was 84.4%. For the same compound, in experiment [6], the inhibition was 1.19%. Besides, the RAM network inhibition in experiment [7] was -0.41%.

Turning to `CSC1=NCCN1C(=O)Cc1ccc(Cl)cc1`, the growth inhibition was 1.21% in experiment [1] and -7% in experiment [2]. Besides, the viability increase in experiment [3] is 4.4%. Besides, the viability in experiment [4] is 108%; in experiment [5] it was 96.7%. In experiment [6], the inhibition is 0.105%. For the same compound, in experiment [7], the RAM network inhibition is -0.15%.

In the case of `CCCCCn1c(CNC(C)=O)nc2ccccc21`, the growth inhibition in experiment [1] was -11.1%; in experiment [2], -13.2%. The viability increase in experiment [3] is 0.03%. Also, the viability is 93.5% in experiment [4] and 97.7% in experiment [5]. Also, in experiment [6], the inhibition is 0.54%. In experiment [7], the RAM network inhibition was 7.59%.

For `COc1cccc(N(CC(=O)Nc2cccc(C(C)=O)c2)S(C)(=O)=O)c1`, the figures for the growth inhibition in experiment [1] and in experiment [2] were -9.21% and -2.52%, respectively. Also, the viability increase in experiment [3] is -0.61%. Besides, the values for the viability in experiment [4] and in experiment [5] were 101% and 93.7%, respectively. Moreover, the inhibition in experiment [6] was 1.08%. Besides, in experiment [7], the RAM network inhibition is 5.87%.

Take `CCSC1=C(C#N)C(c2ccccc2C)CC(=O)N1` (stereo not drawn): the growth inhibition is -9.12% in experiment [1] and -23.4% in experiment [2]. Further, the viability increase in experiment [3] is -2.22%. Moreover, the viability in experiment [4] was 92.5%; in experiment [5], 87.7%. The inhibition in experiment [6] was 1.98%. Besides, the RAM network inhibition in experiment [7] is 4.78%.

Turning to `COC(=O)c1ccc(-n2nnnc2SCC(=O)N2CCCCC2)cc1`, the growth inhibition in experiment [1] is -8.57%; in experiment [2], -21.9%. In addition, the viability increase in experiment [3] was -3%. Moreover, the viability is 85.8% in experiment [4] and 86.1% in experiment [5]. The inhibition in experiment [6] is 0.045%. Further, in experiment [7], the RAM network inhibition was 1.64%.

Turning to `CCn1c2ccccc2c2nnc(SCN3C(=O)c4ccccc4C3=O)nc21`, the growth inhibition was -12.1% in experiment [1] and -1.02% in experiment [2]. Also, the viability increase in experiment [3] was -3.94%. Besides, the viability in experiment [4] is 98.5%; in experiment [5], 100%. Also, the inhibition in experiment [6] was 2.71%. In experiment [7], the RAM network inhibition is 5.66%.

For `CCOC(=O)CSC1=C(C#N)C(c2ccccc2OC)CC(=O)N1` (stereo not drawn), the growth inhibition was -14% in experiment [1] and -1.51% in experiment [2]. Moreover, the viability increase in experiment [3] is -6.53%. Also, the viability in experiment [4] was 27.5%; in experiment [5] it was 27.4% (active). The inhibition in experiment [6] is 0.27%. In addition, the RAM network inhibition in experiment [7] was -0.77%.

For the compound `O=C(NCc1ccco1)Nc1ccc(Br)cc1`, the growth inhibition in experiment [1] was 3.96%; in experiment [2], 5.27%. In addition, in experiment [3], the viability increase is -2.7%. In addition, the viability was 95.7% in experiment [4] and 97.7% in experiment [5]. Further, the inhibition in experiment [6] is 1.09%. Also, the RAM network inhibition in experiment [7] was 5.07%.

In the case of `Cc1onc(-c2ccccc2Cl)c1C(=O)Nc1nnc(-c2ccc(F)cc2)s1`, the growth inhibition in experiment [1] is -16.7%; in experiment [2], -1.93%. The viability increase in experiment [3] is 2.9%. In addition, the viability in experiment [4] was 98.5%; in experiment [5], 90.5%. For the same compound, the inhibition in experiment [6] is 2.51%. Moreover, in experiment [7], the RAM network inhibition was 5.79%.

Regarding `CCCOc1cccc(C(=O)Nc2cccc(NC(=O)c3ccco3)c2)c1`, the growth inhibition in experiment [1] is -11.2%; in experiment [2] it was -14.9%. In addition, in experiment [3], the viability increase is -3.58%. Besides, the viability in experiment [4] is 85.3%; in experiment [5], 91.6%. For the same compound, the inhibition in experiment [6] was 1.04%. In addition, the RAM network inhibition in experiment [7] was 8.68%.

`CCS(=O)(=O)Nc1cc(-c2nc3cccnc3s2)ccc1C`: the growth inhibition is -6.48% in experiment [1] and 12.5% in experiment [2]. In experiment [3], the viability increase is -3.94%. The values for the viability in experiment [4] and in experiment [5] were 100% and 82.8%, respectively. In addition, in experiment [6], the inhibition is 1.89%. In addition, the RAM network inhibition in experiment [7] was 5.32%.

For orientation: viability means a read-out of living cells in per cent, often relative to untreated cells. Broadly, the inhibition is the share of the control response that was lost under treatment.
